Sampled rows, rich in hits. Any-hit rate of the full collection: about 2.2%.
PERK inh = inhibitors of human PERK kinase. inhibition, % at 5.6 µM. CHO PERK-DD fusion, SEAP luminescence translation reporter. Q9NZJ5. hit rate 0.17% among 220,000;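 active means inhibition above the mean inhibition of all tested compounds plus 3 SD, set separately per screening campaign, cut at about 2.9% in these data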;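 further: PERK kinase domain activated by AP20187 dimerizer at 100 nM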
Target sequence (Q9NZJ5 whole entry, looked up, the tested form may be a part): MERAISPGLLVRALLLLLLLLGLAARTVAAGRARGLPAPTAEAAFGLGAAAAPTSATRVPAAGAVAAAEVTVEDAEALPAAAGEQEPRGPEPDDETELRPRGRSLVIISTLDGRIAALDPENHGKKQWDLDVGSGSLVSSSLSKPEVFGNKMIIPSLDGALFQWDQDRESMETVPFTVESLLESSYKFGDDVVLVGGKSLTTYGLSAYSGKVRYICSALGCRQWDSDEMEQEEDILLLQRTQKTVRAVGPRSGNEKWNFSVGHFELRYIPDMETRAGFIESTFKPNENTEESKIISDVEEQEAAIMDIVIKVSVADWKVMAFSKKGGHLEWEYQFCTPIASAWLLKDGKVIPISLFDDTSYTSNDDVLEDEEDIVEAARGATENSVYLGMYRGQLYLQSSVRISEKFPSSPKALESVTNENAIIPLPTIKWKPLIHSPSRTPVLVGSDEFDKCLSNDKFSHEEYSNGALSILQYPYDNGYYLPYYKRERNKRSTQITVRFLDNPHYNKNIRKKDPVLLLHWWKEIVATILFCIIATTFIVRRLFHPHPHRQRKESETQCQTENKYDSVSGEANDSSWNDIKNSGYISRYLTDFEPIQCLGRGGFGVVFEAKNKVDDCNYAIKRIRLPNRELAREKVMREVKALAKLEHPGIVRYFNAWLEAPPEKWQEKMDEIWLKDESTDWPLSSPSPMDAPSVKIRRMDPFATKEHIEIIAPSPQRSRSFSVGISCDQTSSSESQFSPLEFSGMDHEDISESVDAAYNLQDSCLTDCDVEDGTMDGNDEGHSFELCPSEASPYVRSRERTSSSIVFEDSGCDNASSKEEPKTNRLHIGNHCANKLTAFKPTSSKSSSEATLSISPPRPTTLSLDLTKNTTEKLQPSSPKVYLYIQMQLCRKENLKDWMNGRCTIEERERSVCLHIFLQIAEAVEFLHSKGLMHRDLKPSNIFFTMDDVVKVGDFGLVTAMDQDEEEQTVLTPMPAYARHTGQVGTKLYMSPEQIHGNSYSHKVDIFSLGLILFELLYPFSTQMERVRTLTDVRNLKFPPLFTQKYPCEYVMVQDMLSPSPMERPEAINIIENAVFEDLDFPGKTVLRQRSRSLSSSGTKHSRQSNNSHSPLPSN
p97 inhibitor = inhibitors of human p97 ATPase. inhibition, % at 8 µM. recombinant p97 ATPase, Kinase-Glo ATP luminescence, 3 h. AID 1481. hit rate 0.42% among 220,000; in the data active means inhibition above about 15%
14-3-3 Bad PPI = disrupts binding of bovine 14-3-3 zeta to phospho-Bad peptide. inhibition, % at 21.7 µM. AID 781. P63103. TR-FRET 14-3-3zeta/Dy647-pBad peptide displacement, 1 h. hit rate 0.71% among 220,000;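 active means inhibition above about 70%, limit read from the data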
eIF4E-4G inh = blocks eIF4E binding to eIF4G. hit rate 0.37% among 220,000. TR-FRET eIF4E-eIF4GI(517-606) binding, 2 h. inhibition, % at 21.7 µM. P63073+Q04637;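 active means inhibition above about 30%, limit read from the data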
Calb biofilm kill = mixtures killing C. albicans biofilm. C. albicans biofilm persisters + clotrimazole, fluorescence viability; primary screen in compound mixtures of four per well. inhibition, % at 7.6 µM. hit rate 0.02% among 120,000;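 active means inhibition above 30.3% in the primary screen of four-compound pools, then above 30% when the compound was retested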;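 further: compounds exposed to preformed 24 h biofilms for 48 h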
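Test system: C. albicans biofilms. Buffer or medium: RPMI/MOPS medium, pH 7.0. Timing: 48 h compound exposure at 37 °C. Technique: Alamar Blue fluorescence. Evaluation: percent inhibition of biofilm viability.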
Hck Nef HTS = human Hck-Nef kinase inhibition; hit rate 0.68% among 220,000; Recombinant Hck-YEEI plus Nef, Z-Lyte FRET kinase assay; inhibition, % at 20 µM; P08631;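 active means Hck-Nef kinase inhibition above about 50%, limit read from the data; inactive means inhibition below that limit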
Hck-Nef confirm = confirmation of Hck-Nef kinase inhibitors; hit rate 28% among 1,300; calls only at 10 µM; AID 463188; Recombinant Hck-YEEI:Nef, Z-Lyte FRET kinase assay; shares compounds with Hck Nef HTS;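 active means average inhibition of at least 50%, with Z-scores no higher than 3 in both the phospho-tyrosine peptide and fluorescence counterscreens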
Large screens that a line does not name were inactive (follow-up assays come after a bar, where shown); [ ] = dose if it differs, or a comment.

CC(=O)Oc1cc2oc(=O)c3c(c2cc1Cl)CCC3	Hck Nef HTS 111 (not shown: Calb biofilm kill)
CN(C)CCCC(C)(O)C(C)(C)c1ccccc1 (stereo not drawn)	p97 inhibitor 15
Cc1ccc2nc3cc([N+](=O)[O-])cc([N+](=O)[O-])c3cc2c1	none
O=P(c1ccccc1)(c1ccccc1)c1nc(-c2ccc(Cl)cc2)oc1N1CCOCC1	none
Cc1ccc(C)n1-n1c(C)nc2scc(-c3cccs3)c2c1=O	p97 inhibitor 15 (no result: Calb biofilm kill)
CCOC(=O)c1c(NC(=O)/C=C/C(=O)O)sc(C)c1-c1ccc(Cl)cc1	Hck Nef HTS 107.4 | Hck-Nef confirm active
O=C1/C(=C\c2ccccn2)SC(=S)N1c1ccc(S(=O)(=O)Nc2nccs2)cc1	none
Cc1cccc(N/C(N)=N/c2nc(C)c(Cc3ccccc3)c(=O)[nH]2)c1	none
COc1ccc(OC)c2c1nc1n2CCS1	none
COc1ccccc1OCCOc1ccc(/C=C2/C(=N)N3OC(C)=CC3=NC2=O)cc1OC	Hck Nef HTS 88.9 (no result: Calb biofilm kill) | Hck-Nef confirm active
COc1ccc(C2C3=C(CC(C)(C)CC3=O)N(C)C3=C2C(=O)CC(C)(C)C3)cc1	Hck Nef HTS 51 | Hck-Nef confirm inactive
FC(F)(F)c1cc(-c2cccs2)nc2cc(-c3cccs3)nn12	none
Cc1ccc(S(=O)(=O)Nc2c(C)n(C)n(-c3ccccc3)c2=O)cc1C(=O)NCc1ccccn1	eIF4E-4G inh 83.6 (no result: Calb biofilm kill)
COc1cccc(OC)c1OCCN(C)C	14-3-3 Bad PPI 85.5 (no result: Calb biofilm kill)
CC(C)Cn1c(=O)oc2ccccc21	none
CC1CC(C)CN(CCOc2ccc(Cl)cc2Cl)C1 (stereo not drawn)	14-3-3 Bad PPI 72.2 (no result: Calb biofilm kill)
C1=CC2CC1CC2CN1CCN(c2ccccc2)CC1 (stereo not drawn)	14-3-3 Bad PPI 75 (no result: Calb biofilm kill)
Cc1ccc(C(=O)O)cc1-c1ccc(/C=C2/NC(=O)N(c3ccccc3)C2=O)o1	none (no result: Calb biofilm kill)
O=c1cc(-c2ccco2)oc2c1ccc1ccccc12	14-3-3 Bad PPI 76.7 (no result: Calb biofilm kill)
O=C(O)c1ccc(N2C(=O)/C(=C/c3ccc(-c4ccc([N+](=O)[O-])cc4)o3)C=C2c2ccccc2)cc1	14-3-3 Bad PPI 93.7, eIF4E-4G inh 76.4, Hck Nef HTS 72.1 | Hck-Nef confirm active
O=C(COC(=O)C1CC(=O)N(Cc2ccccc2)C1)c1ccc(F)cc1 (stereo not drawn)	none
CCNc1ccc2c(Cl)cc(=O)oc2c1	Hck Nef HTS 51.9 (no result: Calb biofilm kill) | Hck-Nef confirm inactive
COc1cc(CNCCc2ccccc2)cc(Cl)c1OCc1ccccc1	none
Cc1ccc(C)c(NC(=O)Cn2nc(-c3ccccc3)nc2-c2ccccc2)c1	Hck Nef HTS 58.6 (no result: Calb biofilm kill) | Hck-Nef confirm inactive
CC(=O)c1c(C)[nH]c(C(=O)CN2C(=O)NC(C)(CCC(C)C)C2=O)c1C (stereo not drawn)	none
O=[N+]([O-])c1cc(Oc2cccnc2)cc([N+](=O)[O-])c1	none
CCOc1ccc(-n2c(-c3ccco3)n[nH]c2=S)cc1	eIF4E-4G inh 34[fluorescence artefact?] (no result: Calb biofilm kill)
COc1cc(C=C2C(=O)c3ccccc3C2=O)ccc1O	Hck Nef HTS 74 | Hck-Nef confirm inactive
COc1ccc(N2C(=O)CC(Sc3n[nH]c(-c4ccccc4)n3)C2=O)cc1 (stereo not drawn)	none
COc1ccc(C(=O)N/C(=C\c2ccc3c(c2)OCO3)C(=O)Nc2ccc(C(=O)O)cc2)cc1	Hck Nef HTS 54.3 | Hck-Nef confirm inactive
Fc1ccc(N2N=C(c3cccs3)CC2c2ccccc2)cc1 (stereo not drawn)	Hck Nef HTS 56 | Hck-Nef confirm inactive
Cc1ccc(NC(=O)C2(c3cccs3)CCOCC2)cc1C	none
CCOC(=O)c1cnc2ccc(OCC)cc2c1N1CCN(c2ccccc2OC)CC1	Hck Nef HTS 77.2 (no result: Calb biofilm kill) | Hck-Nef confirm active
O=C(NC(=S)Nc1ccccc1)c1cncc(C#Cc2ccccc2)c1	none
COc1ccccc1/C=C/C=N\N1CCN(Cc2ccccc2Cl)CC1	none
C=CCOc1ccccc1CNCc1ccc(F)cc1	none
COC(=O)Cc1c(C)c2ccc(OC(=O)c3ccco3)cc2oc1=O	Hck Nef HTS 102 (not shown: Calb biofilm kill)
COc1ccc(CCNC(=O)Cn2c(=O)n(-c3ccc(F)cc3)c(=O)c3sccc32)cc1OC	none
CCN(CC)c1ccc(/C=N\NC(N)=O)cc1	none
O=C(NCCNc1ccc([N+](=O)[O-])cc1)c1ccc(Cl)cc1	none
Cn1ccc(C(=O)NC(=S)N2CCSCC2)n1	none
CN(C)CCNC(=S)Nc1ccc(F)c(F)c1F	none
Cc1ccc(NC(=O)CCSCCc2ccccn2)cc1	none
Cc1cc(C)c2c(N)c(C(=O)c3ccc(Cl)c(Cl)c3)sc2n1	14-3-3 Bad PPI 82
Cn1ccc(-c2ccccc2)n1	none
CCOc1ccc2ncc(C(=O)c3ccc(OC)cc3)c(N3CCN(CC)CC3)c2c1	none
CC(=O)Nc1ccc(OS(=O)(=O)c2cc(Cl)ccc2C)cc1	none
CCC(C)NC(=O)CCC(=O)Nc1ccc2nc(N3CC(C)CC(C)C3)cc(C)c2c1 (stereo not drawn)	Hck Nef HTS 52 | Hck-Nef confirm inactive
Nc1nc(SCC(=O)Nc2cc(S(=O)(=O)N3CCOCC3)ccc2Cl)n[nH]1	none
Cc1ccc(N=C2NC(=O)/C(=C/C=C/c3ccco3)S2)cc1	Hck Nef HTS 97 | Hck-Nef confirm inactive
CSc1nnc(C)c(=O)n1COC(=O)c1ccc(S(=O)(=O)N(C)C)cc1	none
COc1cc(S(=O)(=O)N2CCOCC2)ccc1NC(=O)COC(=O)CC12CC3CC(CC(C3)C1)C2	none (no result: Calb biofilm kill)
Nc1nonc1-c1nc2ccccc2n1CC(=O)N/N=C/c1ccc(-c2cccc(C(=O)O)c2)o1	Hck Nef HTS 91.2 | Hck-Nef confirm active
COC(OC)c1ccnc(-c2ccc(OC(=O)c3ccccc3)cc2)n1	Hck Nef HTS 58 | Hck-Nef confirm inactive
CCOC(=O)c1cc2nc(Nc3ccc(OC)cc3)sc2s1	Hck Nef HTS 51 (no result: Calb biofilm kill) | Hck-Nef confirm inactive
COc1ccc(C)cc1NC(=O)Nc1cnccn1	Hck Nef HTS 101.9 | Hck-Nef confirm active
N=c1c(C(=O)NCc2ccc(F)cc2)cc2c(=O)n3ccccc3nc2n1CC1CCCO1 (stereo not drawn)	Hck Nef HTS 145.4 (not shown: Calb biofilm kill)
CC1(C)Cc2c(C#N)c(NCC3CCCO3)nc(-c3ccco3)c2CO1 (stereo not drawn)	Hck Nef HTS 56 (no result: Calb biofilm kill) | Hck-Nef confirm inactive
Cc1cc2oc(=O)c3c(c2cc1OC(=O)c1ccco1)CCCC3	none (no result: Calb biofilm kill)

Screening results deposited in PubChem by several laboratories.
